What was measured:
Plasmodium malariae [1] = test: Antimalarial activity against Plasmodium malariae trophozoite stage infected in red blood cells in presence of AB+ human serum by drug susceptibility assay; format: functional, organism-based
Method in brief: (§1)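 Field isolates from venous blood, leukocytes removed on CF11 column. Modified WHO schizont-maturation microtest at 2% hematocrit in McCoy's 5A with 20% AB+ serum, 11 twofold dilutions (chloroquine top 5,910 nM). Candle jar, 37.5°C, 15–56 h, stopped at >40% schizonts in the drug-free control. Schizonts (≥5 chromatin dots) per 200 asexual parasites, normalized to control. IC50 from inhibitory sigmoid Emax fit. Isolates grouped by predominant stage at start.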

Plasmodium malariae [2] = test: Antimalarial activity against Plasmodium malariae ring stage infected in red blood cells in presence of AB+ human serum by drug susceptibility assay; format: functional, organism-based; method in brief: as §1
Plasmodium ovale [3] = test: Antimalarial activity against Plasmodium ovale ring stage infected in red blood cells in presence of AB+ human serum by drug susceptibility assay; format: functional; method in brief: as §1
Plasmodium ovale [4] = test: Antimalarial activity against Plasmodium ovale trophozoite stage infected in red blood cells in presence of AB+ human serum by drug susceptibility assay; format: functional; method in brief: as §1
Plasmodium malariae [5] = test: Antimalarial activity against Plasmodium malariae in patients assessed as parasite reduction ratio at 25 mg/kg, po after 48 hrs; format: functional
Method in brief: (§2)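 Oral chloroquine tablets (150 mg base each) at 25 mg/kg over 3 days, all doses supervised; dose repeated once if vomited within 60 min. Parasitemia counted on Giemsa-stained thick films as parasites per 200 WBCs by an expert microscopist. Reduction ratio taken at 48 h.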

Plasmodium ovale [6] = test: Antimalarial activity against Plasmodium ovale in patients assessed as parasite reduction ratio at 25 mg/kg, po after 48 hrs; format: functional; method in brief: as §2

| SMILES | IC50 (Plasmodium malariae [1]) | IC50 (Plasmodium malariae [2]) | IC50 (Plasmodium ovale [3]) | IC50 (Plasmodium ovale [4]) | Ratio (Plasmodium malariae [5]) | Ratio (Plasmodium ovale [6]) |
| --- | --- | --- | --- | --- | --- | --- |
| CCN(CC)Cc1cc(Nc2ccnc3cc(Cl)ccc23)ccc1O | 19.1 nM | 21.7 nM | 4.3 nM | – | – | – |
| C[C@H]1[C@H](OC(=O)CCC(=O)O)O[C@@H]2O[C@@]3(C)CC[C@H]4[C@H](C)CC[C@@H]1[C@@]24OO3 [ARTESUNATE] | 2.84 nM | 1.77 nM | 1.16 nM | 1.28 nM | – | – |
| CCN(CC)CCCC(C)Nc1ccnc2cc(Cl)ccc12 (stereo not drawn) [CHLOROQUINE] | 128 nM | 14 nM | 7.8 nM | 23.2 nM | 86 | 150 |
| Clc1ccc2c(N3CCN(CCCN4CCN(c5ccnc6cc(Cl)ccc56)CC4)CC3)ccnc2c1 [PIPERAQUINE] | 38.4 nM | 29 nM | 10.2 nM | 7.57 nM | – | – |

Now from value to compound, other results behind:

| IC50 (Plasmodium malariae [1]) | IC50 (Plasmodium malariae [2]) | IC50 (Plasmodium ovale [3]) | IC50 (Plasmodium ovale [4]) | SMILES | Ratio (Plasmodium malariae [5]) | Ratio (Plasmodium ovale [6]) |
| --- | --- | --- | --- | --- | --- | --- |
| 46.9 nM | 36.8 nM | 23.8 nM | – | OC(c1cc(C(F)(F)F)nc2c(C(F)(F)F)cccc12)C1CCCCN1 (stereo not drawn) [MEFLOQUINE] | – | – |
| 7.8 nM | 4.1 nM | 0.72 nM | – | COc1ccc2nc3cc(Cl)ccc3c(Nc3cc(CN4CCCC4)c(O)c(CN4CCCC4)c3)c2n1 [PYRONARIDINE] | – | – |

From ChEMBL document CHEMBL1687821, “In vivo and in vitro efficacy of chloroquine against Plasmodium malariae and P. ovale in Papua, Indonesia” (Antimicrob Agents Chemother, 2011)
